# High-throughput results as filed in PubChem BioAssay.
# E-selectin induc: E-selectin induction on HUVECs | HUVEC E-selectin immunofluorescence imaging; normalized: neutral wells 0, TNF-alpha wells 100 | hit rate 0.37% among 260,000 | activation, % at 7.58 µM | P16581 | AID 686992;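 active = mean E-selectin-positive cell signal at least 10% of the positive control, reached in at least 60% of replicates, without over 20% cell loss; inconclusive = no rule given, readout overlaps actives, possibly toxicity-flagged; inactive = the rest, including those meeting only one limit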
#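 assay system = HUVEC, human umbilical vein endothelial cells | input = 3,000 HUVEC seeded per well | medium = EGM-2 growth medium on 0.1% gelatin-coated wells | dosing = one compound dose added by pin transfer | signal = immunofluorescence imaging | read-out basis = % PE-positive cells | control set = TNF-alpha, DMSO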
# SIRT5 inh: inhibitors of human sirtuin-5 desuccinylase; hit rate 1.1% among 330,000; Purified SirT5, succinyl-peptide AMC, trypsin-coupled fluorescence; inhibition, % at 15 µM; AID 652115; in the data active = inhibition above about 15%; inconclusive = no clear call, values can overlap the other calls
# Target sequence (Q9NXA8 whole entry, looked up): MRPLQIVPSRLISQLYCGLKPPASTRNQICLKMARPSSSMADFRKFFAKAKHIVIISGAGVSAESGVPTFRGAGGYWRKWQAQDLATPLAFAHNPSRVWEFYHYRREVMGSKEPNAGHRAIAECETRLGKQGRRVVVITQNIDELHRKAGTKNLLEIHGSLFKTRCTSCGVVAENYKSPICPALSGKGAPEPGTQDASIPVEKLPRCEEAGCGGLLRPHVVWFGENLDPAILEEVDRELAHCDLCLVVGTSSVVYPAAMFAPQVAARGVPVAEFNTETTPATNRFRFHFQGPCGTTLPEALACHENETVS
# DENV2 CPE rescue: protects cells from dengue virus 2 cytopathic effect; DENV2-infected cells, cytopathic effect rescue, plate reader; CPE inhibition, % at 9.99 µM; hit rate 1.7% among 350,000; AID 651640; in the data active = CPE inhibition above about 20%, passing the limit was not always enough; inconclusive = no clear call, values can overlap the other calls; tested in BHK-21 cells;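 also: 0% = median of neutral control wells and 100% = median of positive control wells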
# * marks the source's active call; other numbers are inactive results; u = inconclusive; x = no result given. An excerpt weighted towards active compounds, which were near 2.8% of everything screened.
SMILES,E-selectin induc,SIRT5 inh,DENV2 CPE rescue
O=C(C[C@H]1C[C@@H]2c3cc(NC(=O)C4CCC4)ccc3O[C@@H]2[C@@H](CO)O1)NC1CCCCC1,-0.7,7.8,15.1
CN(C)C(=O)c1cccc(-c2ccc([C@@H]3[C@H](CO)N4C(=O)CN(C(=O)C5CC5)C[C@@H]34)cc2)c1,0.1,19.1*,18.2
CNC(=O)CSc1nnc(NC(=O)C2CC(=O)N(c3ccccc3OC)C2)s1 (stereo not drawn),-1.6,-2.3,32.9*
COC(=O)c1c(NC(=O)CSc2nc3ccccc3c(=O)n2Cc2ccco2)sc(C)c1C,10.4,-4.6,-0.4
Cc1ccc(CN2C(=O)CCC2(C)c2nnnn2-c2c(C)cccc2C)cc1 (stereo not drawn),0.1,16.1*,-4.2
O=C(Oc1ccccc1)N1CCOCC1,x,-1.9,-3.6
CCS(=O)(=O)Nc1ccc2c(c1)C(=O)N(C)C[C@H](OC)[C@@H](C)CN(C(C)=O)[C@H](C)CO2,-0.1,-4.4,-11.0
CNC[C@@H]1OCCCC[C@H](C)Oc2ccc(NC(=O)CCC(F)(F)F)cc2C(=O)N([C@H](C)CO)C[C@H]1C,-0.1,-1.8,9.9
CC(=O)N1[C@H](CO)[C@H](c2ccccc2)C12CN(C(=O)CN1CCOCC1)C2,-0.1,2.0,83.1*
Cc1ccc(-c2nnc(-c3cccnc3)o2)cc1,0.0,-3.3,-3.2
C[C@H](CO)N1C[C@H](C)[C@@H](CN(C)C(=O)Cc2ccccc2)Oc2ncc(-c3ccc(F)cc3)cc2C1=O,0.2,2.6,-4.3
C[C@@H]1CN([C@H](C)CO)C(=O)c2cc(NC(=O)c3ccccc3)ccc2O[C@@H](C)CCCCO[C@H]1CN(C)S(=O)(=O)c1ccc(F)cc1,-0.2,8.5,-4.3
COCC(=O)Nc1ccc2c(c1)[C@H]1C[C@@H](CC(=O)NCc3cccc(F)c3)O[C@H](CO)[C@H]1O2,-0.3,-0.9,0.5
C[C@H](C(O)c1ccccc1)N(C)C(=O)CN (stereo partly drawn),-0.1,-3.8,-6.6
CN(C)C(=O)[C@@H]1[C@@H](CO)[C@@H]2Cn3c(ccc(-c4ccccc4)c3=O)[C@@H]2N1Cc1ccccc1,-1.8,23.4*,-2.0
O=C(Nc1ccccc1)Nc1ccc2c(c1)[C@H]1C[C@H](CC(=O)N3CCCCC3)O[C@@H](CO)[C@H]1O2,0.5,-0.3,0.7
CC(C)c1ccc(-n2c(-c3ccccc3)c[n+]3c2CCc2ccccc2-3)cc1,2.0,-1.7,0.9
O=C(C1CC1)N1CC(=O)N2[C@H](CO)[C@H](c3ccc(Br)cc3)[C@H]2C1,0.1,3.4,u
COc1ccc(NC(=O)N(C)C[C@@H]2Oc3c(NS(=O)(=O)c4cn(C)cn4)cccc3C(=O)N([C@@H](C)CO)C[C@H]2C)cc1,27.6*,5.9,-1.6
CNC[C@@H]1OCCCC[C@H](C)Oc2ccc(NS(=O)(=O)c3ccc(OC)cc3)cc2C(=O)N([C@H](C)CO)C[C@@H]1C,0.5,x,x
CC(Sc1nc(-c2ccc(F)cc2)cs1)C(=O)N1c2ccccc2CC1C (stereo not drawn),x,25.6*,-3.4
CCC(Sc1nc(C)cc(C)n1)C(=O)Nc1ccc(S(N)(=O)=O)cc1 (stereo not drawn),0.2,2.6,14.3
CO[C@H]1CN(C)C(=O)c2cc(NC(=O)c3ccccc3F)ccc2OC[C@@H](C)NC[C@@H]1C,-0.1,25.7*,-4.5
Cc1noc(C)c1S(=O)(=O)Nc1ccc2c(c1)C(=O)N([C@@H](C)CO)C[C@@H](C)[C@H](CN(C)Cc1ccc(C(F)(F)F)cc1)OCCCC[C@@H](C)O2,0.3,16.9*,0.6
COc1cccc(C(=O)N2C[C@@H]3[C@H](c4ccccc42)[C@@H](CO)N3C(=O)c2ccccc2)c1,-0.3,0.8,-9.8
SMILES,E-selectin induc,SIRT5 inh,DENV2 CPE rescue
C[C@@H]1CN([C@H](C)CO)C(=O)c2cc(NS(=O)(=O)c3cccs3)ccc2O[C@H]1CN(C)C(=O)Nc1ccccc1,-0.2,0.1,17.7
CCc1cnc(N2[C@H](CO)[C@H](c3ccc(C4=CCCCC4)cc3)[C@@H]2C#N)s1,1.0,1.9,28.8*
CCn1c(SCC(=O)N2CCC(C)CC2)nc2c([nH]c3ccccc32)c1=O,0.5,x,-0.5
COc1ccc2c3c(n(C)c2c1)[C@H](CO)N(C(=O)Nc1ccc(F)cc1)CC31CCN(C(=O)c2ccc3c(c2)OCO3)CC1,-0.3,-4.4,-2.3
CCC(=O)N1C[C@H](C)[C@@H](OC)CN(C)C(=O)c2ccc(NC(=O)c3cnccn3)cc2OC[C@H]1C,-0.2,4.3,8.8
C=CCNC(=O)CC1C(=O)NCCN1Cc1c(F)cccc1Cl (stereo not drawn),x,31.5*,12.7
COc1ccc2c3c([nH]c2c1)[C@H](CO)N(C(=O)C1CCOCC1)CC31CN(Cc2nccs2)C1,-0.4,1.0,14.5
CS(=O)(=O)N1CCCCN2[C@H](C1)[C@H](c1ccc(C3=CCCC3)cc1)[C@@H]2CO,-0.2,x,-9.0
Cc1cccc(C)c1NC(=S)NC1CCCCC1,0.0,0.8,68.2*
CCOC(=O)CSC1=C(C#N)C(c2ccc(C)s2)CC(=O)N1 (stereo not drawn),x,-3.8,-3.1
C[C@@H]1CN([C@@H](C)CO)C(=O)Cc2cc(NS(=O)(=O)c3cccs3)ccc2O[C@H]1CN(C)Cc1ccncc1,x,x,0.8
C[C@@H]1CCCCO[C@@H](CN(C)C(=O)Cc2ccccc2)[C@@H](C)CN([C@H](C)CO)C(=O)c2cc(NS(=O)(=O)c3cn(C)cn3)ccc2O1,0.1,-0.1,-1.4
CC(C)C#Cc1ccc([C@@H]2[C@@H](CO)N3C(=O)CN(C(=O)NC4CCCCC4)C[C@H]23)cc1,-0.5,-0.7,-4.3
COCCNC(=O)CCC1CCN(Cc2ccc(-c3ccccc3)cc2)CC1,x,12.4,48.1*
C[C@@H]1CCn2cc(nn2)COC[C@@H](c2ccccc2)NC1=O,0.0,x,x
O=C(NCCN1CCCCC1)[C@H]1[C@H](CO)[C@H]2Cn3c(cccc3=O)[C@@H]1N2C(=O)C1CCCCC1,0.1,-0.3,-2.2
O=C(C[C@@H]1CC[C@@H]2[C@H](COC[C@@H](O)CN2C(=O)Nc2cccc(F)c2)O1)NCCCN1CCOCC1,-0.3,-1.6,x
COc1ncc(-c2ccc(N3C(c4ccsc4)=Cc4ccc(F)cc4C3CC(=O)c3ccco3)cc2)cn1 (stereo not drawn),0.1,-2.8,1.9
C[C@H]1CN([C@@H](C)CO)C(=O)c2cccc(NS(C)(=O)=O)c2O[C@@H]1CN(C)Cc1ccc(C(F)(F)F)cc1,-1.5,5.8,-9.9
C[C@H](CO)N1C[C@H](C)[C@H](CN(C)C(=O)C2CC2)Oc2cc(/C=C/c3ccccc3)ccc2S1(=O)=O,0.0,10.6,10.7
CS(=O)(=O)N1CCCCN2[C@H](CO)[C@@H](c3ccc(C4=CCCC4)cc3)[C@H]2C1,0.0,x,0.1
NC(=O)[C@H]1[C@@H]2C(=O)O[C@@H](c3ccccc3)[C@@H](c3ccccc3)N2[C@@H](c2ccc(OCCO)cc2)[C@]12C(=O)Nc1ccc(C#CC3(O)CCCCCC3)cc12,x,14.4,-2.0
CN(C)C(=O)c1cccc(-c2ccc([C@@H]3[C@H]4CN(C(=O)C5CC5)CC(=O)N4[C@H]3CO)cc2)c1,0.1,-1.2,-5.5
CCOC1=C2CN(S(=O)(=O)c3ccc(C)cc3)C(c3cccc(Cl)c3)CC2N(S(=O)(=O)c2ccc(Cl)cc2)C(c2ccccc2)C1 (stereo not drawn),-0.3,-2.2,31.6*
